# Reference: ChEMBL document CHEMBL1150169, “Fatty acid synthase inhibitors from plants: isolation, structure elucidation, and SAR studies” (J Nat Prod, 2002)
# What was measured:
# Cryptococcus neoformans = assay: Antifungal activity against Cryptococcus neoformans ATCC 90113; assay type: functional, organism-based
# Candida albicans = assay: Antifungal activity against Candida albicans ATCC 90028; assay type: functional, organism-based
# [1] = Inhibition of Saccharomyces cerevisiae fatty acid synthase
# Method in brief: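 Yeast FAS semipurified by 50% ammonium sulfate precipitation of lysate (pH 6.6 phosphate, EDTA, DTT, protease inhibitors), dialyzed, and diluted to 250 mOD/min/mL. Samples preincubated with enzyme 30 min at room temperature, then mixed 1:1 with mix of 1 mM malonyl CoA and NADPH, 40 µM acetyl CoA, and 2 mM DTT. A340 read kinetically; rate over initial 2 min. IC50 from dose-response curves.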
Structure (SMILES),IC50 (Cryptococcus neoformans),IC50 (Candida albicans),IC50 [1]
COc1cc(O)c(C(=O)CCc2ccccc2)c(O)c1,> 50 µg/mL,> 50 µg/mL,> 50 µg/mL
Cc1cc2oc(-c3ccccc3)cc(=O)c2cc1Cl,> 50 µg/mL,> 50 µg/mL,> 50 µg/mL
COc1cc(O)c(C(=O)CCc2ccc(O)cc2)c(O)c1 [ASEBOGENIN],> 50 µg/mL,> 50 µg/mL,> 50 µg/mL
C=C(C)C(O)Cc1c(O)ccc(C(=O)/C=C/c2ccc(O)cc2)c1O (stereo not given),50 µg/mL,20 µg/mL,46 µg/mL
C[C@@H]1O[C@@H](Oc2cc3c(=O)oc4c(O)c(O)cc5c(=O)oc(c2O)c3c45)[C@H](O)[C@H](O)[C@H]1O [ESCHWEILENOL C],> 50 µg/mL,> 50 µg/mL,7.5 µg/mL
CC1(C)CC[C@]2(C(=O)O)CC[C@]3(C)C(=CC[C@@H]4[C@@]5(C)C[C@@H](O)[C@H](O)[C@@](C)(CO)[C@@H]5CC[C@]43C)[C@@H]2C1 [ARJUNOLIC ACID],20 µg/mL,> 50 µg/mL,27.5 µg/mL
Oc1cc(O)c2c(c1)O[C@H](c1ccc(O)c(O)c1)[C@H](O)C2 [(-)-EPICATECHIN],> 50 µg/mL,> 50 µg/mL,> 50 µg/mL
COc1cc2c(=O)oc3c(OC)c(O[C@@H]4O[C@H](CO)[C@@H](O)[C@H](O)[C@H]4O)cc4c(=O)oc(c1OC)c2c34,> 50 µg/mL,> 50 µg/mL,> 50 µg/mL
O=C1c2c(O)cc(O)cc2OC1(O)Cc1cc(O)c(O)c(O)c1 (stereo not given) [AMARANOL A],> 50 µg/mL,> 50 µg/mL,> 50 µg/mL
O=C1C[C@@H](c2ccc(O)cc2)Oc2cc(O)cc(O)c21 [NARINGENIN],> 50 µg/mL,> 50 µg/mL,> 50 µg/mL
CC1(C)CC[C@]2(C(=O)O)CC[C@]3(C)C(=CC[C@@H]4[C@@]5(C)C[C@@H](O)[C@H](O)[C@@](C)(COC(=O)c6cc(O)c(O)c(O)c6)[C@@H]5[C@H](O)C[C@]43C)[C@@H]2C1,> 50 µg/mL,> 50 µg/mL,> 50 µg/mL
O=c1c(-c2ccc(O)c(O)c2)coc2cc(O)cc(O)c12 [OROBOL],> 50 µg/mL,> 50 µg/mL,> 50 µg/mL
C[C@@H]1O[C@@H](OC[C@H]2O[C@@H](Oc3c(-c4ccc(O)c(O)c4)oc4cc(O)cc(O)c4c3=O)[C@H](O)[C@@H](O)[C@@H]2O)[C@H](O)[C@H](O)[C@H]1O [RUTIN],30 µg/mL,> 50 µg/mL,> 50 µg/mL
COc1ccc(-c2coc3cc(O)cc(O)c3c2=O)cc1 [BIOCHANIN],> 50 µg/mL,> 50 µg/mL,> 50 µg/mL
COc1cc(O)c2c(=O)cc(-c3ccc(O)cc3)oc2c1-c1cc(-c2cc(=O)c3c(O)cc(O)cc3o2)ccc1O [SOTETSUFLAVONE],> 50 µg/mL,> 50 µg/mL,25 µg/mL
O=c1cc(-c2ccc(O)cc2)oc2cc(O)cc(O)c12 [APIGENIN],20 µg/mL,> 50 µg/mL,37.5 µg/mL
O=C1c2c(O)cc(O)c(C3C(=O)c4c(O)cc(O)cc4OC3c3ccc(O)cc3)c2OC(c2ccc(O)c(O)c2)C1O (stereo not given),> 50 µg/mL,> 50 µg/mL,23 µg/mL
O=c1cc(-c2ccc(Cl)cc2)oc2ccc(Br)cc12,> 50 µg/mL,> 50 µg/mL,> 50 µg/mL
CC1(C)C=Cc2c(cc3occ(-c4ccc(O)cc4)c(=O)c3c2O)O1 [ALPINUMISOFLAVONE],> 50 µg/mL,> 50 µg/mL,> 50 µg/mL
Cc1ccc2oc(-c3ccc(Cl)cc3)cc(=O)c2c1,> 50 µg/mL,> 50 µg/mL,> 50 µg/mL
O=Cc1cc(-c2coc3cc(O)cc(O)c3c2=O)ccc1O,> 50 µg/mL,> 50 µg/mL,2.3 µg/mL
C/C=C/C/C=C/CCC(=O)[C@H]1O[C@H]1C(N)=O [CERULENIN],0.15 µg/mL,0.4 µg/mL,0.15 µg/mL
C=C(C)C(O)Cc1cc(-c2coc3cc(O)cc(O)c3c2=O)ccc1O (stereo not given),> 50 µg/mL,> 50 µg/mL,> 50 µg/mL
O=C(OC[C@H]1O[C@@H](OC(=O)c2cc(O)c(O)c(O)c2)[C@H](OC(=O)c2cc(O)c(O)c(O)c2)[C@@H](OC(=O)c2cc(O)c(O)c(O)c2)[C@@H]1OC(=O)c1cc(O)c(O)c(O)c1)c1cc(O)c(O)c(O)c1 [PENTAGALLOYL GLUCOSE],> 50 µg/mL,> 50 µg/mL,2.8 µg/mL
O=c1c(-c2ccc(O)cc2)coc2cc(O)c(O)cc12,> 50 µg/mL,> 50 µg/mL,50 µg/mL

Structure (SMILES),IC50 (Cryptococcus neoformans),IC50 (Candida albicans),IC50 [1]
O=C1c2c(O)cc(O)cc2OC(c2ccc(O)cc2O)C1O (stereo not given),> 50 µg/mL,> 50 µg/mL,> 50 µg/mL
O=c1c(O)c(-c2ccc(O)cc2)oc2cc(O)cc(O)c12 [KAEMPFEROL],> 50 µg/mL,> 50 µg/mL,50 µg/mL
O=c1c(O)c(-c2ccc(O)c(O)c2)oc2cc(O)cc(O)c12 [QUERCETIN],> 50 µg/mL,> 50 µg/mL,12 µg/mL
COc1c(O[C@@H]2O[C@H](CO)[C@@H](O)[C@H](O)[C@H]2O)cc2c(=O)oc3c4c(cc5c(=O)oc1c2c35)OCO4 [NYSSOSIDE],> 50 µg/mL,> 50 µg/mL,> 50 µg/mL
O=c1cc(-c2ccccc2)oc2c(Br)cc(Br)cc12,> 50 µg/mL,> 50 µg/mL,> 50 µg/mL
O=c1cc(-c2ccccc2)oc2cc(O)c(O)c(O)c12 [BAICALEIN],> 50 µg/mL,6 µg/mL,25 µg/mL
O=c1c(O)c(-c2cc(O)c(O)c(O)c2)oc2cc(O)cc(O)c12 [MYRICETIN],> 50 µg/mL,> 50 µg/mL,15 µg/mL
O=C(O)[C@H]1O[C@@H](Oc2cc3oc(-c4ccccc4)cc(=O)c3c(O)c2O)[C@H](O)[C@@H](O)[C@@H]1O [BAICALIN],> 50 µg/mL,> 50 µg/mL,> 50 µg/mL
O=c1c(O)c(-c2ccc(O)c(O)c2)oc2cc(O)ccc12 [FISETIN],> 50 µg/mL,> 50 µg/mL,> 50 µg/mL
COc1c(O)cc(CC2(O)Oc3cc(O)cc(O)c3C2=O)cc1O (stereo not given) [AMARONOL B],> 50 µg/mL,> 50 µg/mL,> 50 µg/mL
O=c1c(-c2ccc(O)cc2)coc2cc(O)cc(O)c12 [GENISTEIN],> 50 µg/mL,> 50 µg/mL,> 50 µg/mL
O=c1cc(-c2ccc(O)c(-c3c(O)cc(O)c4c(=O)cc(-c5ccc(O)cc5)oc34)c2)oc2cc(O)cc(O)c12 [AMENTOFLAVONE],> 50 µg/mL,> 50 µg/mL,7 µg/mL
O=c1c(O)c(-c2ccccc2)oc2cc(O)cc(O)c12 [GALANGIN],> 50 µg/mL,> 50 µg/mL,> 50 µg/mL
C[C@H]1[C@H](C)CC[C@]2(C(=O)O)CC[C@]3(C)C(=CC[C@@H]4[C@@]5(C)CC[C@H](O)C(C)(C)[C@@H]5CC[C@]43C)[C@H]12 [URSOLIC ACID],> 50 µg/mL,> 50 µg/mL,38 µg/mL
O=C1CC(c2ccccc2)Oc2ccccc21 (stereo not given) [FLAVANONE],> 50 µg/mL,> 50 µg/mL,> 50 µg/mL
Cc1c(-c2ccccc2)oc2c(C(=O)O)cccc2c1=O,> 50 µg/mL,> 50 µg/mL,> 50 µg/mL
O=c1cc(-c2ccc(O)c(O)c2)oc2cc(O)cc(O)c12 [LUTEOLIN],> 50 µg/mL,> 50 µg/mL,9 µg/mL
COc1cc2oc(-c3ccccc3)cc(=O)c2c(OC)c1OC [BAICALEIN TRIMETHYL ETHER],> 50 µg/mL,> 50 µg/mL,> 50 µg/mL
C=C(C)[C@@H]1CC[C@]2(C(=O)O)CC[C@]3(C)[C@H](CC[C@@H]4[C@@]5(C)CC[C@H](O)C(C)(C)[C@@H]5CC[C@]43C)[C@@H]12 [BETULINIC ACID],> 50 µg/mL,> 50 µg/mL,> 50 µg/mL
O=C(O)C[C@@H]1C(=O)O[C@H]2[C@@H]3OC(=O)c4cc(O)c(O)c(O)c4-c4c(cc(O)c(O)c4O)C(=O)OC[C@H]2O[C@@H](OC(=O)c2cc(O)c(O)c(O)c2)[C@@H]3OC(=O)c2cc(O)c(O)c3c2[C@H]1[C@H](O)C(=O)O3 [CHEBULAGIC ACID],> 50 µg/mL,> 50 µg/mL,> 50 µg/mL
COc1ccc(-c2coc3cc(O)c(O)cc3c2=O)cc1 [FORMONETIN],> 50 µg/mL,> 50 µg/mL,50 µg/mL
O=c1oc2c(O)c(O)cc3c(=O)oc4c(O)c(O)cc1c4c23 [ELLAGIC ACID],5.5 µg/mL,> 50 µg/mL,20 µg/mL
O=C(O)C[C@H]1C(=O)O[C@H]2[C@H](OC(=O)c3cc(O)c(O)c(O)c3)[C@@H](OC(=O)c3cc(O)c(O)c4c3[C@H]1[C@H](O)C(=O)O4)[C@H](OC(=O)c1cc(O)c(O)c(O)c1)O[C@@H]2COC(=O)c1cc(O)c(O)c(O)c1 [CHEBULINIC ACID],> 50 µg/mL,> 50 µg/mL,> 50 µg/mL
CC1(C)CC[C@]2(C(=O)O[C@@H]3O[C@H](CO)[C@@H](O)[C@H](O)[C@H]3O)CC[C@]3(C)C(=CC[C@@H]4[C@@]5(C)C[C@@H](O)[C@H](O)[C@@](C)(CO)[C@@H]5[C@H](O)C[C@]43C)[C@@H]2C1 [CHEBULOSIDE II],> 50 µg/mL,> 50 µg/mL,> 50 µg/mL
CC1(C)CC[C@]2(C(=O)O)CC[C@]3(C)C(=CC[C@@H]4[C@@]5(C)C[C@@H](O)[C@H](O)[C@@](C)(CO)[C@@H]5[C@H](O)C[C@]43C)[C@@H]2C1 [TERMINOLIC ACID],> 50 µg/mL,> 50 µg/mL,> 50 µg/mL
